Where “and” joins values, the source holds several entries; their conditions need not be identical. Equal entries are not always repeated.
Assays:
Format in all cases: toxicity, cell-based
Fibroblast = test: Multiplex assay against human fibroblast; details: number of replicates 2
In short: (§1)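 Live cells were stained at seeding with Hoechst33342, BioTracker Green Microtubule Cytoskeleton Dye, MitoTracker Red and Annexin V Alexa Fluor 680, then imaged on a CQ1 microscope at 37°C and 5% CO2 after compound addition. CellPathfinder machine-learning gating split cells into Hoechst high-intensity objects or normal cells. Normal cells were split into healthy, pyknosed or fragmented nuclei, and pyknosed cells into mitotic or apoptotic. Tubulin, mitochondrial-mass and membrane-permeability phenotypes are per cents of healthy-nucleus cells.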

HEK-293T = test: Multiplex assay against HEK293T; details: human, number of replicates 2; in short: as §1
U2OS = test: Multiplex assay against U2OS; details: human, number of replicates 2; in short: as §1
[1] = 12 h, 1 µM, compound concentration 1 uM
[2] = 12 h, 10 µM, compound concentration 10 uM
[3] = 24 h, 1 µM, compound concentration 1 uM
[4] = 24 h, 10 µM, compound concentration 10 uM
[5] = 48 h, 1 µM, compound concentration 1 uM
[6] = 48 h, 10 µM, compound concentration 10 uM

## CC(C)c1c(NC(=O)Nc2ccc(Cl)cc2)c(=O)n(-c2ccccc2)n1C
Fibroblast; [1]
  Population Apoptotic (%): 30% and 36%
  Population Fragmented Nuclei (%): 9% and 13%
  Population Healthy Nuclei (%): 77% and 68%
  Population Hoechst High Intensity Objects (%): 0%
  Population Membrane Permeable-Phenotype (%): 5% and 3%
  Population Mitochondria Different-Phenotype (%): 0%
  Population Mitotic Cells (%): 69% and 63%
  Population Normal (%): 100% and 99%
  Population Pyknosed Nuclei (%): 13% and 17%
  Population Tubulin-Different-Phenotype (%): 11% and 7%
  Total Cell Count: 175 and 269
Fibroblast; [2]
  Population Apoptotic (%): 34% and 46%
  Population Fragmented Nuclei (%): 9% and 7%
  Population Healthy Nuclei (%): 68%
  Population Hoechst High Intensity Objects (%): 0%
  Population Membrane Permeable-Phenotype (%): 2% and 11%
  Population Mitochondria Different-Phenotype (%): 1%
  Population Mitotic Cells (%): 65% and 53%
  Population Normal (%): 99% and 100%
  Population Pyknosed Nuclei (%): 21% and 24%
  Population Tubulin-Different-Phenotype (%): 12% and 21%
  Total Cell Count: 122 and 191
Fibroblast; [3]
  Population Apoptotic (%): 34% and 35%
  Population Fragmented Nuclei (%): 10% and 14%
  Population Healthy Nuclei (%): 75% and 71%
  Population Hoechst High Intensity Objects (%): 0%
  Population Membrane Permeable-Phenotype (%): 5% and 6%
  Population Mitochondria Different-Phenotype (%): 0% and 1%
  Population Mitotic Cells (%): 65% and 64%
  Population Normal (%): 100%
  Population Pyknosed Nuclei (%): 13%
  Population Tubulin-Different-Phenotype (%): 14% and 5%
  Total Cell Count: 166 and 271
Fibroblast; [4]
  Population Apoptotic (%): 48% and 35%
  Population Fragmented Nuclei (%): 5% and 6%
  Population Healthy Nuclei (%): 73% and 65%
  Population Hoechst High Intensity Objects (%): 0%
  Population Membrane Permeable-Phenotype (%): 7% and 6%
  Population Mitochondria Different-Phenotype (%): 0%
  Population Mitotic Cells (%): 52% and 64%
  Population Normal (%): 100%
  Population Pyknosed Nuclei (%): 20% and 27%
  Population Tubulin-Different-Phenotype (%): 13%
  Total Cell Count: 123 and 204
Fibroblast; [5]
  Population Apoptotic (%): 79% and 65%
  Population Fragmented Nuclei (%): 14% and 17%
  Population Healthy Nuclei (%): 71% and 74%
  Population Hoechst High Intensity Objects (%): 0%
  Population Membrane Permeable-Phenotype (%): 2% and 6%
  Population Mitochondria Different-Phenotype (%): 0%
  Population Mitotic Cells (%): 20% and 34%
  Population Normal (%): 100%
  Population Pyknosed Nuclei (%): 13% and 8%
  Population Tubulin-Different-Phenotype (%): 8% and 4%
  Total Cell Count: 174 and 274
Fibroblast; [6]
  Population Apoptotic (%): 53% and 47%
  Population Fragmented Nuclei (%): 17% and 14%
  Population Healthy Nuclei (%): 70% and 62%
  Population Hoechst High Intensity Objects (%): 0%
  Population Membrane Permeable-Phenotype (%): 8% and 10%
  Population Mitochondria Different-Phenotype (%): 0%
  Population Mitotic Cells (%): 46% and 52%
  Population Normal (%): 100% and 99%
  Population Pyknosed Nuclei (%): 11% and 23%
  Population Tubulin-Different-Phenotype (%): 12% and 13%
  Total Cell Count: 134 and 222
HEK-293T; [1]
  Population Apoptotic (%): 40% and 36%
  Population Fragmented Nuclei (%): 3% and 2%
  Population Healthy Nuclei (%): 85% and 86%
  Population Hoechst High Intensity Objects (%): 6% and 5%
  Population Membrane Permeable-Phenotype (%): 3% and 2%
  Population Mitochondria Different-Phenotype (%): 11% and 14%
  Population Mitotic Cells (%): 59% and 63%
  Population Normal (%): 93% and 94%
  Population Pyknosed Nuclei (%): 10% and 11%
  Population Tubulin-Different-Phenotype (%): 48% and 50%
  Total Cell Count: 880 and 697
HEK-293T; [2]
  Population Apoptotic (%): 49% and 41%
  Population Fragmented Nuclei (%): 2% and 4%
  Population Healthy Nuclei (%): 86% and 81%
  Population Hoechst High Intensity Objects (%): 8% and 4%
  Population Membrane Permeable-Phenotype (%): 4% and 6%
  Population Mitochondria Different-Phenotype (%): 14% and 18%
  Population Mitotic Cells (%): 50% and 58%
  Population Normal (%): 91% and 95%
  Population Pyknosed Nuclei (%): 11% and 14%
  Population Tubulin-Different-Phenotype (%): 57% and 50%
  Total Cell Count: 669 and 576
HEK-293T; [3]
  Population Apoptotic (%): 36% and 39%
  Population Fragmented Nuclei (%): 5%
  Population Healthy Nuclei (%): 87% and 88%
  Population Hoechst High Intensity Objects (%): 8%
  Population Membrane Permeable-Phenotype (%): 4% and 3%
  Population Mitochondria Different-Phenotype (%): 3% and 5%
  Population Mitotic Cells (%): 63% and 60%
  Population Normal (%): 91%
  Population Pyknosed Nuclei (%): 6% and 5%
  Population Tubulin-Different-Phenotype (%): 27% and 32%
  Total Cell Count: 1449 and 1121
HEK-293T; [4]
  Population Apoptotic (%): 54% and 40%
  Population Fragmented Nuclei (%): 6%
  Population Healthy Nuclei (%): 85% and 83%
  Population Hoechst High Intensity Objects (%): 8% and 5%
  Population Membrane Permeable-Phenotype (%): 3%
  Population Mitochondria Different-Phenotype (%): 5% and 8%
  Population Mitotic Cells (%): 45% and 59%
  Population Normal (%): 91% and 94%
  Population Pyknosed Nuclei (%): 7% and 10%
  Population Tubulin-Different-Phenotype (%): 37% and 33%
  Total Cell Count: 1033 and 815
HEK-293T; [5]
  Population Apoptotic (%): 10% and 15%
  Population Fragmented Nuclei (%): 14% and 10%
  Population Healthy Nuclei (%): 83% and 86%
  Population Hoechst High Intensity Objects (%): 9% and 10%
  Population Membrane Permeable-Phenotype (%): 5% and 3%
  Population Mitochondria Different-Phenotype (%): 0%
  Population Mitotic Cells (%): 89% and 84%
  Population Normal (%): 90% and 89%
  Population Pyknosed Nuclei (%): 2% and 3%
  Population Tubulin-Different-Phenotype (%): 13% and 15%
  Total Cell Count: 3573 and 2488
HEK-293T; [6]
  Population Apoptotic (%): 16% and 17%
  Population Fragmented Nuclei (%): 15% and 13%
  Population Healthy Nuclei (%): 81% and 83%
  Population Hoechst High Intensity Objects (%): 8% and 9%
  Population Membrane Permeable-Phenotype (%): 7% and 4%
  Population Mitochondria Different-Phenotype (%): 0% and 1%
  Population Mitotic Cells (%): 83% and 82%
  Population Normal (%): 91% and 90%
  Population Pyknosed Nuclei (%): 3% and 2%
  Population Tubulin-Different-Phenotype (%): 19% and 15%
  Total Cell Count: 2549 and 1775
U2OS; [1]
  Population Apoptotic (%): 33% and 32%
  Population Healthy Nuclei (%): 66% and 85%
  Population Hoechst High Intensity Objects (%): 0%
  Population Membrane Permeable-Phenotype (%): 0%
  Population Mitochondria Different-Phenotype (%): 0%
  Population Mitotic Cells (%): 66% and 68%
  Population Normal (%): 100%
  Population Pyknosed Nuclei (%): 10% and 9%
  Population Tubulin-Different-Phenotype (%): 65% and 81%
U2OS; [2]
  Population Apoptotic (%): 100% and 43%
  Population Hoechst High Intensity Objects (%): 0%
  Population Membrane Permeable-Phenotype (%): 0% and 2%
  Population Mitochondria Different-Phenotype (%): 0%
  Population Normal (%): 100% and 99%
  Population Pyknosed Nuclei (%): 6%
  Population Tubulin-Different-Phenotype (%): 85% and 66%
U2OS; [3]
  Population Apoptotic (%): 50% and 26%
  Population Healthy Nuclei (%): 68% and 89%
  Population Hoechst High Intensity Objects (%): 0%
  Population Membrane Permeable-Phenotype (%): 0% and 1%
  Population Mitochondria Different-Phenotype (%): 0%
  Population Mitotic Cells (%): 50% and 73%
  Population Normal (%): 100% and 99%
  Population Pyknosed Nuclei (%): 15% and 7%
  Population Tubulin-Different-Phenotype (%): 61% and 84%
U2OS; [4]
  Population Apoptotic (%): 100% and 36%
  Population Healthy Nuclei (%): 32% and 87%
  Population Hoechst High Intensity Objects (%): 0%
  Population Membrane Permeable-Phenotype (%): 0% and 2%
  Population Mitochondria Different-Phenotype (%): 0%
  Population Normal (%): 100%
  Population Pyknosed Nuclei (%): 2% and 8%
  Population Tubulin-Different-Phenotype (%): 64% and 78%
U2OS; [5]
  Population Apoptotic (%): 50% and 49%
  Population Fragmented Nuclei (%): 12% and 3%
  Population Healthy Nuclei (%): 72% and 88%
  Population Hoechst High Intensity Objects (%): 0%
  Population Membrane Permeable-Phenotype (%): 0% and 1%
  Population Mitochondria Different-Phenotype (%): 0%
  Population Mitotic Cells (%): 50%
  Population Normal (%): 100% and 99%
  Population Pyknosed Nuclei (%): 15% and 7%
  Population Tubulin-Different-Phenotype (%): 62% and 85%
U2OS; [6]
  Population Apoptotic (%): 100% and 55%
  Population Healthy Nuclei (%): 31% and 91%
  Population Hoechst High Intensity Objects (%): 0%
  Population Membrane Permeable-Phenotype (%): 0% and 1%
  Population Mitochondria Different-Phenotype (%): 0%
  Population Normal (%): 100%
  Population Pyknosed Nuclei (%): 1% and 5%
  Population Tubulin-Different-Phenotype (%): 77% and 80%

— ChEMBL document CHEMBL5303300, “EUbOPEN Chemogenomics Library - Multiplex” (2023)
